According to ChEMBL document CHEMBL2331483, “3-Hydroxypyridin-2-thione as novel zinc binding group for selective histone deacetylase inhibition” (J Med Chem, 2013):
pIC50: −log10 of the molar value. Calls of active or inactive are those of the source. No cut-off for these calls is given here.

How the values were obtained:
[1] = target: T1, Protein deacetylase HDAC6 (Homo sapiens) (UniProt Q9UBN7); experiment: Inhibition of HDAC6 (unknown origin) after 60 mins by SAMDI mass spectrometric analysis
T1 sequence (whole entry): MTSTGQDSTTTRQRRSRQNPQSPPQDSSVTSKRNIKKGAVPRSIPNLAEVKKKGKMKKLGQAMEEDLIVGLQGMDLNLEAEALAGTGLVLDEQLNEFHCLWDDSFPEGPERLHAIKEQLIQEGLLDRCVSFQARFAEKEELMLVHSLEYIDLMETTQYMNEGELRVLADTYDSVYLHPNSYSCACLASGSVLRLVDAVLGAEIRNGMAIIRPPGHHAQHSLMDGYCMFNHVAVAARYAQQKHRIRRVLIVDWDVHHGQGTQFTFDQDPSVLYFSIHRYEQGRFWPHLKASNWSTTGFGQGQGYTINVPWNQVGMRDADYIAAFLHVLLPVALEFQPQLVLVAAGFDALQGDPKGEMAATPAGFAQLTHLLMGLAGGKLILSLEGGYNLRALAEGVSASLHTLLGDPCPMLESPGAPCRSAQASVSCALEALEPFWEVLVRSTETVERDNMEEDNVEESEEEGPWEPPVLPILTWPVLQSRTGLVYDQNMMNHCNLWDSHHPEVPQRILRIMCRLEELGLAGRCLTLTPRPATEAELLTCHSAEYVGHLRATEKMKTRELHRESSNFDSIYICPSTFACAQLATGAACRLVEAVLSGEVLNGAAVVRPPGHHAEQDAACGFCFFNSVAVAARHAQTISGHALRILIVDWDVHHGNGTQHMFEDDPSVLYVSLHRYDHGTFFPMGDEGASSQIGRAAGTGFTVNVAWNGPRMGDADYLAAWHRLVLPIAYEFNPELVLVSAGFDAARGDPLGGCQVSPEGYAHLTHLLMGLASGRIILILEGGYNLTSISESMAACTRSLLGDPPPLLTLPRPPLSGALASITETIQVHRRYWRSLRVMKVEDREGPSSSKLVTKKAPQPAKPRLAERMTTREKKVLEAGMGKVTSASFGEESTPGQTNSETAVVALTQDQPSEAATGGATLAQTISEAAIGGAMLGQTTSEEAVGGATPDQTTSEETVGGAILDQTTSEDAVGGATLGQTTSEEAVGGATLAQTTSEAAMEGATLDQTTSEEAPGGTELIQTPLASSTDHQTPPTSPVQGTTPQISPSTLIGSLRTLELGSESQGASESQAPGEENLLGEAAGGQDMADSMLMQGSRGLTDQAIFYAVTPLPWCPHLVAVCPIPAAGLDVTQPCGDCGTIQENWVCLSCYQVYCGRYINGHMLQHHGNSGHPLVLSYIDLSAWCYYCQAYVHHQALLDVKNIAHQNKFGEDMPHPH

[2] = target: T2, Histone deacetylase 8 (Homo sapiens) (UniProt Q9BY41); experiment: (§1) Inhibition of HDAC8 (unknown origin) after 60 mins by SAMDI […] analysis
T2 sequence (whole entry): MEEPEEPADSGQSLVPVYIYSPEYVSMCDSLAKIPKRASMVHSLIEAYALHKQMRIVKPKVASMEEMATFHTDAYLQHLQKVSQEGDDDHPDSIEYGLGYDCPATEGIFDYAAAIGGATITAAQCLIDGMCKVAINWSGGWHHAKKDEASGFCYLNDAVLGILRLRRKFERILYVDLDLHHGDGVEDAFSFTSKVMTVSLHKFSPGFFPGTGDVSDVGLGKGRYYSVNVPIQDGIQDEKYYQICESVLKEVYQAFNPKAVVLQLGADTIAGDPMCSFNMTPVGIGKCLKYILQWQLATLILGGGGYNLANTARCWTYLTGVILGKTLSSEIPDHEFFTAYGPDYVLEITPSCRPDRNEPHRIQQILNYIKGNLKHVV

[3] = target: Histone deacetylase 1 (Homo sapiens) (UniProt Q13547); experiment: Inhibition of HDAC1 (unknown origin) after 60 mins by SAMDI […] analysis
Chain of Histone deacetylase 1 (Homo sapiens) (Q13547 whole entry, canonical isoform): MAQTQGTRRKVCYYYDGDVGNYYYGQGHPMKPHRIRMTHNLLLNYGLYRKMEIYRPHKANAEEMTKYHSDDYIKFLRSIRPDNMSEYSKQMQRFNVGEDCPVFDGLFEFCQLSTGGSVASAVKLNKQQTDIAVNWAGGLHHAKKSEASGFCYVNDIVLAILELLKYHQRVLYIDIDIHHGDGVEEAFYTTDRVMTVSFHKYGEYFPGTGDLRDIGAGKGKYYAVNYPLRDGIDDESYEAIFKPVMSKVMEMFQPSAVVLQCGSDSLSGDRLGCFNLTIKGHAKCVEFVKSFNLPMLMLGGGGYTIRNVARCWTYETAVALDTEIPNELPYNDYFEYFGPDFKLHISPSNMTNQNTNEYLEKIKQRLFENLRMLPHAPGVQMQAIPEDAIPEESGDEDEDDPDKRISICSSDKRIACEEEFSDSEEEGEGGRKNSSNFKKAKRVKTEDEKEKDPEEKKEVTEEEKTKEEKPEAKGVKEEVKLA
Outline: (§2)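 Label-free SAMDI deacetylase assay: isoform-optimized peptide substrate (50 μM) with enzyme (250 nM) and inhibitor, 60 min at 37°C. Reactions were quenched with TSA, immobilized on maleimide monolayers, washed and read by MALDI-MS. Yield came from substrate and deacetylated product peak intensities, in triplicate.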

[4] = target: T1, Protein deacetylase HDAC6 (Homo sapiens); experiment: Inhibition of HDAC6 (unknown origin) at 10 uM after 60 mins by SAMDI […] analysis relative to control
Outline: as §2

[5] = target: T2, Histone deacetylase 8 (Homo sapiens); experiment: Inhibition of HDAC8 (unknown origin) at 10 uM after 60 mins by SAMDI […] analysis relative to control
Outline: as §2

LNCaP = experiment: Cytotoxicity against human LNCAP cells assessed as growth inhibition by MTS assay; assay type: functional, cell-based; settings: for pIC50: Homo sapiens, LNCaP, read-out: IC50
Outline: (§3)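 Cells kept at 37°C in 5% CO2. Cells were plated 24 h before compound treatment, with top concentration 20 μM and final DMSO 0.1%. Viability was read by MTS per the kit protocol. IC50 is mean ± SD from at least 2 independent triplicate experiments.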

[6] = Aqueous solubility of the compound; assay type: physicochemical; settings: buffer
DU-145 = experiment: Cytotoxicity against human DU145 cells assessed as growth inhibition by MTS assay; assay type: functional, cell-based; settings: for pIC50: Homo sapiens, DU-145, read-out: IC50
Outline: as §3, with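 “CO2. DU-145 grew in EMEM and LNCaP in RPMI 1640, each with 10% FBS.” for “CO2.”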

Jurkat = experiment: cells; assay type: functional, cell-based, Homo sapiens; settings: for pIC50: Homo sapiens, Jurkat, 72 h, read-out: IC50
Histone deacetylase 8 = target: T3, Histone deacetylase 8 (Homo sapiens, UniProt Q9BY41); experiment: as §1
T3 sequence (Q9BY41 whole entry): T2 sequence (whole entry)

| SMILES | inhibition [1] | inhibition [2] | inhibition [3] | also measured |
| --- | --- | --- | --- | --- |
| O=c1c(O)cccn1Cc1ccccc1 | inactive | inactive | inactive | – |
| Oc1cccnc1O | – | – | – | inhibition [4]: < 20%; inhibition [5]: < 20% |
| CN(C)c1ccc(-c2ccc(Cn3cccc(O)c3=S)cc2)cc1 | – | – | – | inhibition [4]: < 20%; pIC50 (LNCaP): 4.79; solubility [6]: < 65 µg/mL; pIC50 (DU-145): < 4.70; pIC50 (Jurkat): 4.97 |
| O=c1c(O)cccn1Cc1ccc(-c2ccccc2)cc1 | inactive | inactive | inactive | – |
| Cc1ccccc1-c1ccc(Cn2cccc(O)c2=O)cc1 | inactive | inactive | inactive | – |
| CN(C)c1ccc(-c2ccc(Cn3cccc(O)c3=S)cc2)cn1 | – | – | – | inhibition [5]: 34% |
| Oc1cccn(Cc2cn(-c3ccccc3)nn2)c1=S | – | – | – | pIC50 (Histone deacetylase 8): 5.80; pIC50 (LNCaP): 4.88; pIC50 (DU-145): < 4.70; pIC50 (Jurkat): 5.33 |
| N#Cc1cccc(-c2ccc(Cn3cccc(O)c3=O)cc2)c1 | inactive | inactive | inactive | – |
| Cc1ccccc1-c1ccc(Cn2cccc(O)c2=S)cc1 | – | – | – | pIC50 (LNCaP): 5.11 |
| Cn1cccc(O)c1=O | inactive | inactive | inactive | – |
| N#Cc1cccc(-c2ccc(Cn3cccc(O)c3=S)cc2)c1 | – | – | – | inhibition [4]: 44% |
| N#Cc1ccc(-c2ccc(Cn3cccc(O)c3=O)cc2)cc1 | inactive | inactive | inactive | – |
| Oc1ccc[nH]c1=S | – | – | – | IC50 (LNCaP; lncap): Not Active; solubility [6]: < 65 µg/mL; IC50 (DU-145; du-145): Not Active; IC50 (Jurkat; jurkat): Not Active |

More lines, main results first:

| inhibition [1] | inhibition [2] | inhibition [3] | SMILES | also measured |
| --- | --- | --- | --- | --- |
| inactive | inactive | inactive | CN(C)c1ccc(-c2ccc(Cn3cccc(O)c3=O)cc2)cc1 | – |
| inactive | inactive | inactive | O=c1c(O)cccn1Cc1ccc(-c2ccncc2)cc1 | – |
| inactive | inactive | inactive | Cc1cccc(-c2ccc(Cn3cccc(O)c3=O)cc2)c1 | – |
| inactive | inactive | inactive | CN(C)c1ccc(-c2ccc(Cn3cccc(O)c3=O)cc2)cn1 | – |
| inactive | inactive | inactive | Cc1ccc(-c2ccc(Cn3cccc(O)c3=O)cc2)cc1 | – |
